Key:
[1] = tested on: Mus musculus; assay: Time course of Distribution of Radioactivity in Mice stomach after 3 mmol/kg dose of the Compound after 3 h; type: ADME, organism-based; conditions: in vivo
Method in brief: (§1)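 Groups of 12 mice given [acetyl-14C]-labelled drug ip, 3 mmol/kg (0.45 mCi/mmol), housed individually with urine/feces separation. Four killed at each of 1, 3 and 24 h by exsanguination. Tissues (~100 mg) digested in Soluene 350; blood digested and peroxide-bleached; feces freeze-dried, rehydrated, digested and bleached. Scintillation counting; nmol equiv/mg tissue or per mL blood/urine, means ± SE (N = 4).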

[2] = tested on: Mus musculus; assay: Time course of Distribution of Radioactivity in Mice kidney after 3 mmol/kg dose of the Compound after 24 h; type: ADME, organism-based; conditions: in vivo; method in brief: as §1
[3] = tested on: Mus musculus; assay: Time course of Distribution of Radioactivity in Mice Urine after 3 mmol/kg dose of the Compound after 3 h; type: ADME, organism-based; conditions: in vivo; method in brief: as §1
[4] = tested on: Mus musculus; assay: Time course of Distribution of Radioactivity in Mice feces after 3 mmol/kg dose of the Compound after 3 h; type: ADME, organism-based; conditions: in vivo; method in brief: as §1
[5] = tested on: Mus musculus; assay: Time course of Distribution of Radioactivity in Mice brain after 3 mmol/kg dose of the Compound after 1 h; type: ADME, organism-based; conditions: in vivo; method in brief: as §1
[6] = species: Mus musculus; assay: Analgesic activity determined in mice using the Bradykinin-induced Writhing test; type: functional
Method in brief: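 Male CD1 mice (15–20 g), test drug given orally 15 min before bradykinin ip (4 μg in 0.2 mL sterile water), then a second bradykinin injection (0.2 μg/0.1 mL) 15 min later. Writhing was scored over the next 10 min, with control groups of 10 mice. ED50 was derived by log-probit analysis from at least five doses, with 95% limits.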

[7] = tested on: Mus musculus; assay: Time course of Distribution of Radioactivity in Mice intestine after 3 mmol/kg dose of the Compound after 24 h; type: ADME, organism-based; conditions: in vivo; method in brief: as §1
[8] = tested on: Mus musculus; assay: Time course of Distribution of Radioactivity in Mice lungs/heart after 3 mmol/kg dose of the Compound after 1 h; type: ADME, organism-based, Lung; conditions: in vivo; method in brief: as §1
[9] = tested on: Mus musculus; assay: Urinary Metabolic (3-(methylthio)acetaminophen) profile in the mouse 24 h after dose of 3 mmol/kg of the compound; type: ADME, organism-based, Urine; conditions: in vivo
[10] = tested on: Mus musculus; assay: Time course of Distribution of Radioactivity in Mice feces after 3 mmol/kg dose of the Compound after 24 h; type: ADME, organism-based; conditions: in vivo; method in brief: as §1
[11] = tested on: Mus musculus; assay: Time course of Distribution of Radioactivity in Mice Liver after 3 mmol/kg dose of the Compound after 24 h; type: ADME, organism-based; conditions: in vivo; method in brief: as §1
[12] = tested on: Mus musculus; assay: Time course of Distribution of Radioactivity in Mice blood after 3 mmol/kg dose of the Compound after 24 h; type: ADME, organism-based; conditions: in vivo; method in brief: as §1
[13] = tested on: Mus musculus; assay: Urinary Metabolic (3-cysteinnylacetaminophen) profile in the mouse 24 hr after dose of 3 mmol/kg of the compound; type: ADME, organism-based, Urine; conditions: in vivo
[14] = tested on: Mus musculus; assay: Time course of Distribution of Radioactivity in Mice kidney after 3 mmol/kg dose of the Compound after 1 h; type: ADME, organism-based; conditions: in vivo; method in brief: as §1
[15] = tested on: Mus musculus; assay: Time course of Distribution of Radioactivity in Mice intestine after 3 mmol/kg dose of the Compound after 1 h; type: ADME, organism-based; conditions: in vivo; method in brief: as §1
[16] = tested on: Mus musculus; assay: Time course of Distribution of Radioactivity in Mice spleen after 3 mmol/kg dose of the Compound after 24 h; type: ADME, organism-based; conditions: in vivo; method in brief: as §1
[17] = tested on: Mus musculus; assay: (§2) Hepatotoxicity in Swiss-Webster Mice Caused by compound at 400 mg/kg (i.p.) dose; type: functional; conditions: route intraperitoneal
Method in brief: (§3)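 Male Swiss-Webster mice (20 g), groups of 10, were given a single ip dose of drug in saline with no pretreatment. Survivors were decapitated at 24 h and counted. Plasma ALT was measured, and liver sections (formalin-fixed, paraffin, H&E) were scored for necrosis severity in survivors. Values are means ± SE.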

[18] = tested on: Mus musculus; assay: Time course of Distribution of Radioactivity in Mice blood after 3 mmol/kg dose of the Compound after 3 h; type: ADME, organism-based; conditions: in vivo; method in brief: as §1
[19] = tested on: Mus musculus; assay: Time course of Distribution of Radioactivity in Mice brain after 3 mmol/kg dose of the Compound after 3 h; type: ADME, organism-based; conditions: in vivo; method in brief: as §1
[20] = tested on: Mus musculus; assay: Time course of Distribution of Radioactivity in Mice intestine after 3 mmol/kg dose of the Compound after 3 h; type: ADME, organism-based; conditions: in vivo; method in brief: as §1
[21] = tested on: Mus musculus; assay: Time course of Distribution of Radioactivity in Mice stomach after 3 mmol/kg dose of the Compound after 24 h; type: ADME, organism-based; conditions: in vivo; method in brief: as §1
[22] = tested on: Mus musculus; assay: Urinary Metabolic (Acetaminophen) profile in the mouse 24 h after dose of 3 mmol/kg of the compound; type: ADME, organism-based, Urine; conditions: in vivo
[23] = tested on: Mus musculus; assay: (§4) Hepatotoxicity in Swiss-Webster Mice Caused by compound at 750 mg/kg (i.p.) dose; type: functional; conditions: route intraperitoneal; method in brief: as §3
[24] = tested on: Mus musculus; assay: Time course of Distribution of Radioactivity in Mice Liver after 3 mmol/kg dose of the Compound after 3 h; type: ADME, organism-based; conditions: in vivo; method in brief: as §1
[25] = tested on: Mus musculus; assay: Urinary Metabolic (acetaminophen-3-mecapturate) profile in the mouse 24 hr after dose of 3 mmol/kg of the compound; type: ADME, organism-based, Urine; conditions: in vivo
[26] = tested on: Mus musculus; assay: Time course of Distribution of Radioactivity in Mice blood after 3 mmol/kg dose of the Compound after 1 h; type: ADME, organism-based; conditions: in vivo; method in brief: as §1
[27] = tested on: Mus musculus; assay: Hepatotoxicity in Swiss-Webster Mice Caused by compound at 750 mg/kg (i.p.) dose; 4/10; type: functional; conditions: route intraperitoneal; method in brief: as §3
[28] = tested on: Mus musculus; assay: as §4; type: functional, organism-based; parameters: dose 750 mg/kg; method in brief: as §3
[29] = tested on: Mus musculus; assay: Time course of Distribution of Radioactivity in Mice lungs/heart after 3 mmol/kg dose of the Compound after 3 h; type: ADME, organism-based, Lung; conditions: in vivo; method in brief: as §1
[30] = tested on: Mus musculus; assay: Time course of Distribution of Radioactivity in Mice spleen after 3 mmol/kg dose of the Compound after 3 h; type: ADME, organism-based; conditions: in vivo; method in brief: as §1
[31] = tested on: Mus musculus; assay: Time course of Distribution of Radioactivity in Mice Liver after 3 mmol/kg dose of the Compound after 1 h; type: ADME, organism-based; conditions: in vivo; method in brief: as §1
[32] = tested on: Mus musculus; assay: Hepatotoxicity in Swiss-Webster Mice Caused by compound at 400 mg/kg (i.p.) dose; 8/10; type: functional; conditions: route intraperitoneal; method in brief: as §3
[33] = tested on: Mus musculus; assay: Urinary Metabolic (3-hydroxyacetaminophen) profile in the mouse 24 h after dose of 3 mmol/kg of the compound; type: ADME, organism-based, Urine; conditions: in vivo
[34] = tested on: Mus musculus; assay: Time course of Distribution of Radioactivity in Mice Urine after 3 mmol/kg dose of the Compound after 1 h; type: ADME, organism-based; conditions: in vivo; method in brief: as §1
[35] = tested on: Mus musculus; assay: Time course of Distribution of Radioactivity in Mice brain after 3 mmol/kg dose of the Compound after 24 h; type: ADME, organism-based; conditions: in vivo; method in brief: as §1
[36] = tested on: Mus musculus; assay: Time course of Distribution of Radioactivity in Mice Urine after 3 mmol/kg dose of the Compound after 24 h; type: ADME, organism-based; conditions: in vivo; method in brief: as §1
[37] = tested on: Mus musculus; assay: Time course of Distribution of Radioactivity in Mice lungs/heart after 3 mmol/kg dose of the Compound after 24 h; type: ADME, organism-based, Lung; conditions: in vivo; method in brief: as §1
[38] = tested on: Mus musculus; assay: Time course of Distribution of Radioactivity in Mice kidney after 3 mmol/kg dose of the Compound after 3 h; type: ADME, organism-based; conditions: in vivo; method in brief: as §1
[39] = tested on: Mus musculus; assay: as §2; type: functional, organism-based; parameters: dose 400 mg/kg; method in brief: as §3
[40] = tested on: Mus musculus; assay: Time course of Distribution of Radioactivity in Mice stomach after 3 mmol/kg dose of the Compound after 1 h; type: ADME, organism-based; conditions: in vivo; method in brief: as §1
[41] = tested on: Mus musculus; assay: Time course of Distribution of Radioactivity in Mice spleen after 3 mmol/kg dose of the Compound after 1 h; type: ADME, organism-based; conditions: in vivo; method in brief: as §1
[42] = tested on: Mus musculus; assay: Time course of Distribution of Radioactivity in Mice feces after 3 mmol/kg dose of the Compound after 1 hr; type: ADME, organism-based; conditions: in vivo; method in brief: as §1
[43] = tested on: Mus musculus; assay: Urinary Metabolic (3-methoxyacetaminophen) profile in the mouse 24 hr after dose of 3 mmol/kg of the compound; type: ADME, organism-based, Urine; conditions: in vivo

CC(=O)Nc1ccc(O)cc1 [ACETAMINOPHEN] was tested, and the Radioactivity [1] was 0.71 nM equiv (mg of tissue)-1, the Radioactivity [2] was 0.21 nM equiv (mg of tissue)-1 and the Radioactivity [3] was 3880 nM equiv (ml of urine)-1. For the same molecule, the Radioactivity [4] was 1.52 nM equiv mg-1, the Radioactivity [5] was 1.22 nM equiv (mg of tissue)-1 and the ED50 [6] was 84.3 mg/kg. The Radioactivity [7] was 0.92 nM equiv (mg of tissue)-1, the Radioactivity [8] was 1.13 nM equiv (mg of tissue)-1 and the Administered dose [9] was 2.3%. For the same molecule, the Radioactivity [10] was 15.3 nM equiv mg-1, the Radioactivity [11] was 0.58 nM equiv (mg of tissue)-1 and the Radioactivity [12] was 19.2 nM equiv (ml of blood)-1. The Administered dose [13] was 18.5%, the Radioactivity [14] was 2.45 nM equiv (mg of tissue)-1 and the Radioactivity [15] was 2.19 nM equiv (mg of tissue)-1. The Radioactivity [16] was 0.04 nM equiv (mg of tissue)-1, the “Hepatic necrosis in survivors” value [17] was 1.13 and the Radioactivity [18] was 544 nM equiv (ml of blood)-1. For the same molecule, the Radioactivity [19] was 0.24 nM equiv (mg of tissue)-1, the Radioactivity [20] was 1.08 nM equiv (mg of tissue)-1 and the Radioactivity [21] was 0.15 nM equiv (mg of tissue)-1. The Administered dose [22] was 68.8%, the “Hepatic necrosis in survivors” value [23] was 3.25 and the Radioactivity [24] was 0.73 nM equiv (mg of tissue)-1. The Administered dose [25] was 2%, the Radioactivity [26] was 1605 nM equiv (ml of blood)-1 and the “Survivors at 24 h” value [27] was 4. The Plasma ALT at 24 h [28] was 4030 mU ml-1, the Radioactivity [29] was 0.2 nM equiv (mg of tissue)-1 and the Radioactivity [30] was 0.29 nM equiv (mg of tissue)-1. For the same molecule, the Radioactivity [31] was 2.89 nM equiv (mg of tissue)-1, the “Survivors at 24 h” value [32] was 8 and the Administered dose [33] was 0.4%. For the same molecule, the Radioactivity [34] was 12.4 nM equiv (ml of urine)-1, the Radioactivity [35] was 0.05 nM equiv (mg of tissue)-1 and the Radioactivity [36] was 6005 nM equiv (ml of urine)-1. The Radioactivity [37] was 0.11 nM equiv (mg of tissue)-1, the Radioactivity [38] was 1.19 nM equiv (mg of tissue)-1 and the Plasma ALT at 24 h [39] was 1550 mU ml-1. The Radioactivity [40] was 1.13 nM equiv (mg of tissue)-1, the Radioactivity [41] was 1.55 nM equiv (mg of tissue)-1 and the Radioactivity [42] was 0.09 nM equiv mg-1. The Administered dose [43] was 1.1%.
